Experimental findings from ChEMBL document CHEMBL1681740, “Quinolizidinone carboxylic acid selective M1 allosteric modulators: SAR in the piperidine series” (Bioorg Med Chem Lett, 2011) are described below.

In data set [1] the test system is Mus musculus. The data set is described as follows: Antiamnesic activity against in contextual fear conditioning B6SJL mouse modle assessed as reversal of scopolamine-induced episodic memory deficit in at 10 mg/kg. More on the design: dose 10 mg/kg. It is filed as functional, organism-based. A digest of the protocol:
(§1)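 Contextual fear conditioning model of episodic memory in B6SJL mice; scopolamine-induced deficit; test agents given at 3, 10 and 30 mpk; read-out is reversal of the scopolamine deficit.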

Data set [2] has as its target T1, Muscarinic acetylcholine receptor M1 (Homo sapiens) (UniProt P11229).
T1 sequence (whole entry): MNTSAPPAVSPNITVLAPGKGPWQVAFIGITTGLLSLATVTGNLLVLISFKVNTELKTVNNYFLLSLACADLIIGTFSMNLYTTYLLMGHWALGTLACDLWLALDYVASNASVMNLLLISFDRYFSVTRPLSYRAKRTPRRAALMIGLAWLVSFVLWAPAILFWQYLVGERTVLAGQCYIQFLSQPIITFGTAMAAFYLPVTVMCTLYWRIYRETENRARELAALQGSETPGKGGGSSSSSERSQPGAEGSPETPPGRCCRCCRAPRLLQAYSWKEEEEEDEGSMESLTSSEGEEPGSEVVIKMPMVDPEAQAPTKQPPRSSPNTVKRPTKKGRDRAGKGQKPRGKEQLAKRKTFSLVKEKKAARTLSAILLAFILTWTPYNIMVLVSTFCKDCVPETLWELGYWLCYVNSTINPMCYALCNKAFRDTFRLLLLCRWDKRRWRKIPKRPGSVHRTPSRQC
The data set is described as follows: Positive allosteric modulation at human muscarinic M1 receptor expressing CHO cells assessed as potentiation of acetylcholine-induced calcium mobilization by FLIPR assay. Format: functional, cell-based. In short, it runs like this:
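CHO cells expressing human M1 receptor. Inflection point determined in the presence of an EC20 concentration of acetylcholine. Mean of at least two experiments; interassay variability ±30%.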
On the technique in general: Calcium flux is commonly read through the fluorescence of an indicator in the cells.

The nature of data set [3]: Plasma protein binding in rat. The following applies: read-out: PPB (converted). Format: ADME, cell-free.
The nature of data set [4]: Plasma protein binding in human. It is filed as ADME, cell-free. Particulars: read-out: PPB (converted).
Data set [5] in a line: Distribution coefficient, log D of the compound. Format: physicochemical. Particulars: octanol/water.
The target of data set [6] is T1, Muscarinic acetylcholine receptor M1 (Homo sapiens). Nature of the data set: Positive allosteric modulation at human muscarinic M1 receptor expressing CHO cells assessed as potentiation of acetylcholine-induced calcium mobilization at 0.1 to 1 uM by FLIPR assay. It is filed as functional, cell-based. In short, it runs like this: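 Human M1-expressing CHO cells; calcium mobilization read-out. Acetylcholine dose–response curves run with modulator at rising concentrations from 0.1 to 1 μM; fold potentiation taken from the leftward shift of the curve.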

The next data set concerns Brain. The data set is described as follows: Drug uptake in Sprague-Dawley rat brain at 10 mg/kg, po. More on the design: dose 10 mg/kg, route oral. Particulars: in vivo, read-out: Drug uptake. Format: ADME, organism-based. A digest of the protocol:
(§2)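 Sprague-Dawley rats dosed orally at 10 mg/kg in 0.5% methocel. Drug levels measured by bioanalysis of plasma, brain and CSF; brain/plasma ratio derived from these. Interanimal variability under 20%.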

Data set [7] has as its system Mus musculus. Nature of the data set: Antiamnesic activity against in contextual fear conditioning B6SJL mouse modle assessed as reversal of scopolamine-induced episodic memory deficit in at 3 mg/kg. Format: functional, organism-based. More on the design: dose 3 mg/kg. A digest of the protocol: as §1
Data set [8] is described as follows: Ratio of drug uptake in CSF to fraction unbound in plasma in rat. Format: ADME, cell-free. A digest of the protocol:
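Sprague-Dawley rats, oral 10 mg/kg in 0.5% methocel. CSF level divided by unbound plasma level, with unbound plasma derived using rat plasma protein binding values.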

The subject of data set [9] is Plasma. Nature of the data set: Plasma concentration in Sprague-Dawley rat at 10 mg/kg, po. Format: ADME, organism-based. More on the design: dose 10 mg/kg, route oral. The following applies: in vivo. In short, it runs like this: as §2
A short description of data set [10]: Drug uptake in Sprague-Dawley rat CSF at 10 mg/kg, po. More on the design: dose 10 mg/kg, route oral. Particulars: in vivo, read-out: Drug uptake. It is filed as ADME, organism-based, Cerebrospinal fluid. A digest of the protocol: as §2
The nature of data set [11]: Ratio of drug uptake in brain to plasma in Sprague-Dawley rat at 10 mg/kg, po. It is filed as ADME, organism-based. More on the design: dose 10 mg/kg, route oral. The following applies: read-out: BPR. In short, it runs like this: as §2
Data set [12] relates to Plasma. The data set is described as follows: Plasma concentration in B6SJL mouse at 30 mg/kg. Format: ADME, organism-based. More on the design: dose 30 mg/kg. Particulars: in vivo. In short, it runs like this:
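Plasma drug levels in B6SJL mice measured after 30 mpk dosing in the contextual fear conditioning study.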

Data set [13] relates to Mus musculus. The data set is described as follows: Antiamnesic activity against in contextual fear conditioning B6SJL mouse modle assessed as reversal of scopolamine-induced episodic memory deficit in at 30 mg/kg. Format: functional, organism-based. More on the design: dose 30 mg/kg. A digest of the protocol:
as §1

Data set [14] in a line: Ratio of drug uptake in CSF to fraction unbound in plasma in wild type CF-1 mouse after 30 mins. It is filed as ADME, cell-free. Particulars: 0.5 h. In short, it runs like this:
(§3)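 CF-1 mice, wild type and P-gp knockout, were treated with the compound. Plasma and CSF were collected 30 minutes after treatment. The value is the CSF concentration divided by the unbound plasma concentration (CSF/U plasma ratio), reported separately for each genotype.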

Data set [15] in a line: Ratio of drug uptake in CSF to fraction unbound in plasma in P-gp knock out CF-1 mouse after 30 mins. Format: ADME, cell-free. The following applies: 0.5 h. In short, it runs like this:
as §3

Data set [16] deals with T2, Muscarinic acetylcholine receptor M1 (Rattus norvegicus) (UniProt P08482).
T2 sequence (whole entry): T1 sequence (whole entry) with A5V, T254S, P309S, R320K, A337G, I413V
Nature of the data set: Positive allosteric modulation at rat muscarinic M1 receptor.

Numbering of substitutions follows the chain as printed. The source made the active and inactive calls. No cut-off for these calls is given here.

On to `Cc1ccc(C2CCN(Cc3cc(C(=O)O)c(=O)n4ccccc34)CC2)cc1`, for which the outcome in the data set on Mus musculus [1], with Mus musculus [7] and in the data set on Mus musculus [13] was inactive. Moreover, the IP in [2] came to 1.7 µM; in [16], 760 nM. Besides, the figures for the fraction unbound in data set [3] and in data set [4] were 0.11 and 0.09, respectively. In data set [5], the logD stood at 2.97. For the same compound, the outcome in [6] was Active. Also, the concentration was determined as 5.78 µM with Brain, 0.915 µM in the data set on Plasma [9], 0.028 µM in data set [10] and 31 µM in the data set on Plasma [12]. Also, the figures for the Ratio in [8], in [14] and in data set [15] were 0.7, 0.37 and 0.42, respectively. Besides, the Kp in [11] came out at 6.

The logD is lipophilicity at a set pH, counting ionised and neutral species. The low end stands for a more hydrophilic compound, the high end for a more lipophilic compound.
